Results as given in ChEMBL document CHEMBL3120104, “Discovery of the first C-nucleoside HCV polymerase inhibitor (GS-6620) with demonstrated antiviral response in HCV infected patients” (J Med Chem, 2014).

System: not listed separately
Test: Metabolic stability in serum (unknown origin)
Format: ADME
Conditions: not given

| Compound | Stability |
| --- | --- |
| CC(C)OC(=O)[C@H](C)NP(=O)(OC[C@H]1O[C@@](C#N)(c2ccc3c(N)ncnn23)[C@]2(C)OC(=O)O[C@H]12)Oc1ccccc1 (some centres not stated) | Stable |

System: not listed separately
Test: Oral absorption in beagle dog at 5 mg/kg, po by LC/MS/MS analysis
Format: ADME, organism-based, Canis lupus familiaris
Set-up: dose 5 mg/kg, route oral
Conditions: in vivo
In short: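 Naive male beagle dogs were dosed once, orally at 5 mg/kg in EtOH/PEG 400/50 mM citrate buffer pH 4 (5/40/55), or intravenously at 0.5 mg/kg for reference. Plasma was sampled over 24 h and processed by acetonitrile precipitation. Bioavailability %F = AUC_po × Dose_iv / (AUC_iv × Dose_po).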

| Compound | Fa [%] |
| --- | --- |
| CC(C)OC(=O)[C@H](C)NP(=O)(OC[C@H]1O[C@@](C#N)(c2ccc3c(N)ncnn23)[C@]2(C)OC(=O)O[C@H]12)Oc1ccccc1 (some centres not stated) | 29 |

System: Syrian golden hamster
Test: Cmax in golden syrian hamster assessed as liver triphosphate level at 5 mg/kg, po by LC/MS/MS analysis
Format: ADME, organism-based, Mesocricetus auratus
Set-up: dose 5 mg/kg, route oral
Conditions: in vivo
In short: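 Groups of 12 Golden Syrian hamsters were dosed orally at 5 mg-equiv/kg. Vehicle was EtOH/PEG400/water buffered with 50 mM pH 4 citrate at 2.5 mg-equiv/mL. Liver was homogenized in four volumes of ice-cold 0.1% KOH/67 mM EDTA in 70% MeOH containing 0.25 μM Cl-ATP, then centrifuged, dried and reconstituted in 1 mM ammonium phosphate pH 7.0. Triphosphate was measured by LC/MS/MS, with endogenous ATP checked for sample stability.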

| Compound | Cmax [nM] |
| --- | --- |
| CC(C)OC(=O)[C@H](C)NP(=O)(OC[C@H]1O[C@@](C#N)(c2ccc3c(N)ncnn23)[C@]2(C)OC(=O)O[C@H]12)Oc1ccccc1 (some centres not stated) | 590 |

System: Syrian golden hamster
Test: Cmax in golden syrian hamster assessed as liver triphosphate level at 1 mg/kg, iv by LC/MS/MS analysis
Format: ADME, organism-based, Mesocricetus auratus
Set-up: dose 1 mg/kg, route intravenous
Conditions: in vivo
In short: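 Golden Syrian hamsters in groups of 12, dosed iv at 1 mg-equiv/kg in EtOH/PEG400/water adjusted to pH 4 with HCl (0.5 mg-equiv/mL). Liver homogenised in ice-cold 70% MeOH with 0.1% KOH, 67 mM EDTA and 0.25 μM Cl-ATP internal standard, then centrifuged, dried and reconstituted. Triphosphate measured by LC/MS/MS; endogenous ATP checked for sample stability.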

| Compound | Cmax [nM] |
| --- | --- |
| CC(C)OC(=O)[C@H](C)NP(=O)(OC[C@H]1O[C@@](C#N)(c2ccc3c(N)ncnn23)[C@]2(C)OC(=O)O[C@H]12)Oc1ccccc1 (some centres not stated) | 1920 |

System: not listed separately
Test: Lipophilicity, log D of the compound by HPLC/UV method
Format: physicochemical
Conditions: not given
In short: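 A 10 mM DMSO stock was diluted 1:100 into 1:1 acetonitrile/water, shaken 30 min, and analysed by HPLC/UV on a C18 column with 20 mM ammonium acetate/acetonitrile mobile phase.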

| Compound | logD |
| --- | --- |
| CC(C)OC(=O)[C@H](C)NP(=O)(OC[C@H]1O[C@@](C#N)(c2ccc3c(N)ncnn23)[C@]2(C)OC(=O)O[C@H]12)Oc1ccccc1 (some centres not stated) | 2.6 |

System: not listed separately
Test: Cytotoxicity against human HuH7 cells after 3 days by fluorescence assay
Format: cell-based
Conditions: Huh-7 cells
In short: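 Huh-7 HCV replicon cells were seeded at 2000 cells/well in medium without Geneticin. Compounds were added as ten-point 1:3 DMSO dilutions in quadruplicate (final DMSO 0.44%), with […] as the 100% cytotoxicity control. After 3 days at 37 °C, cells were washed and given 400 nM calcein AM for 30 min at RT, and fluorescence read at ex 490/em 520 nm. Signal was normalized to DMSO and puromycin wells, and CC50 taken from a four-parameter Hill fit.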

| Compound | CC50 at 72 h [nM] |
| --- | --- |
| CC(C)OC(=O)[C@H](C)NP(=O)(OC[C@H]1O[C@@](C#N)(c2ccc3c(N)ncnn23)[C@]2(C)OC(=O)O[C@H]12)Oc1ccccc1 (some centres not stated) | > 89000 |

System: Hepatitis C virus
Test: Antiviral activity against HCV genotype 1b infected in human HuH7 cells assessed as inhibition of viral replication after 3 days by luminescence assay
Format: functional, organism-based, Hepacivirus hominis
Conditions: Huh-7, 72 h
In short: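 Multiplex replicon assay carrying a renilla luciferase reporter, with stable GT1b, 1a and 2a replicons and chimeric 2b, 3a, 4a, 5a and 6a replicons. 2000 replicon cells/well in medium without Geneticin. Ten-step 1:3 serial dilutions, four replicates, 0.44% DMSO final. Incubated 3 days at 37 °C, 5% CO₂. Luminescence normalised to DMSO wells and to protease-inhibitor (ITMN-191) wells. EC50 from a four-parameter Hill fit.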

| Compound | EC50 [nM] |
| --- | --- |
| CC(C)OC(=O)[C@H](C)NP(=O)(OC[C@H]1O[C@@](C#N)(c2ccc3c(N)ncnn23)[C@]2(C)OC(=O)O[C@H]12)Oc1ccccc1 (some centres not stated) | 1410 |
